Laboratory results as given in ChEMBL document CHEMBL4138078, “Structure-based virtual screening and optimization of modulators targeting Hsp90-Cdc37 interaction” (Eur J Med Chem, 2017).
Calls of active or inactive are those of the source. No cut-off for these calls is given here.

Columns and labels:
Homo sapiens = species: Homo sapiens; assay: Inhibition of full length His-tagged HSP90/GST-tagged Cdc37 (unknown origin) interaction at 100 uM after 1 hr by HTRF assay relative to control
Summary of the method: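 HTRF assay using His-tagged full-length Hsp90 and GST-tagged Cdc37 M, each 250 nM final, in PBS with an extra 400 mM KF, pH 7.4. Compound incubated 1 h at 37 °C. Anti-GST-Cryptate and anti-6His-XL665 then added, 0.5 h at 37 °C. Ex 320 nm; ratio = (665/620 nm) × 10000. No-compound negative control and reagent-only blank.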

A549 = assay: Antiproliferative activity against human A549 cells after 72 hrs by MTT assay; assay type: functional, cell-based; details: A549, 72 h
Summary of the method: (§1)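 Cells seeded at 10000/well and left 24 h, then exposed to compounds in DMSO (200 μM down to 0.823 μM, three-fold steps) for 72 h at 37 °C. Viability was read by MTT (5 mg/mL in PBS) with formazan dissolved in DMSO, OD at 490 nm. IC50 was taken from parallel experiments as mean ± SD. Media: MCF-7 in MEM, SKBR-3 in RPMI-1640, A549 in F12K, each with 10% FCS.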

[1] = Inhibition of full length His-tagged HSP90/GST-tagged Cdc37 (unknown origin) interaction after 1 hr by HTRF assay; set-up: species or system Homo sapiens
Summary of the method: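 Final 250 nM each of His-Hsp90 (full length) and GST-Cdc37 M in PBS with extra 400 mM KF, pH 7.4. Compound added (300 μM to 1.23 μM, three-fold steps), 1 h at 37 °C. Anti-GST-cryptate and anti-6His-XL665 added, 0.5 h at 37 °C. TR-FRET read at ex 320 nm, em 665/620 nm, ratio ×10000. No-compound and reagent-only controls included.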

SK-BR-3 = assay: Antiproliferative activity against human SKBR3 cells after 72 hrs by MTT assay; assay type: functional, cell-based; details: SK-BR-3, 72 h; summary of the method: as §1
MCF7 = assay: Antiproliferative activity against human MCF7 cells after 72 hrs by MTT assay; assay type: functional, cell-based; details: MCF7, 72 h; summary of the method: as §1
Heat shock protein HSP90 [2] = target: T1, Heat shock protein HSP90 (Homo sapiens, UniProt P07900+P08238); assay: Inhibition of GA-FITC binding to N-terminal GST-tagged HSP90 (unknown origin) expressed in Escherichia coli at 100 uM after 30 mins fluorescence polarization assay relative to control
Heat shock protein HSP90 [3] = target: T1, Heat shock protein HSP90; assay: Binding affinity to N-terminal GST-tagged HSP90 (unknown origin) expressed in Escherichia coli by biolayer interferometry analysis
Heat shock protein HSP90 [4] = target: T1, Heat shock protein HSP90; assay: Inhibition of N-terminal GST-tagged HSP90 ATPase activity (unknown origin) expressed in Escherichia coli at 100 uM after 1 hr in presence of ATP by spectrophotometric assay relative to control
Summary of the method: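 ADP Hunter Plus ADP-detection kit. Compound at 100 μM final in 15 mM HEPES, 20 mM NaCl, 1 mM EDTA, 10 mM MgCl2, 0.02% Tween20, pH 7.4. Mixed in equal volumes with Hsp90 (5 μM) and ATP (100 μM), 1 h at 37 °C. Detection reagents A and B added, 30 min at room temperature; ex 540/em 620 nm. Protein-free background; no-ligand wells set as 100% activity.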

Compound | inhibition (Homo sapiens) [%] | other results
Cc1cc(NS(=O)(=O)c2ccc(NC(=O)CCC(=O)Nc3ccc(S(=O)(=O)Nc4cc(C)on4)cc3)cc2)no1 | 69.8 to 70 | 
Cc1noc(NS(=O)(=O)c2ccc(NC(=O)CC(=O)Nc3ccc(S(=O)(=O)Nc4onc(C)c4C)cc3)cc2)c1C | < 10 | 
C[C@H](O)c1ccc(-c2ccc(CNCCCSc3nnnn3-c3ccccc3)o2)cc1 | < 10 | 
O=C(CC(=O)Nc1ccc(S(=O)(=O)Nc2ccccc2)cc1)Nc1ccc(S(=O)(=O)Nc2ccccc2)cc1 | 30.4 | 
COC(=O)c1cc(NCc2cc(Cl)c(OCC(N)=O)c(OC)c2)ccc1N1CCOCC1 | < 10 | 
CC(=O)Nc1ccc(C(=O)OCCOC(=O)C2=C(C)NC(C)=C(C(=O)OCCNC(=O)c3ccccc3O)[C@H]2c2cccc([N+](=O)[O-])c2)cc1 | < 10 | 
C=C1[C@@H](C(=O)Nc2ccc(NS(=O)(=O)c3ccc(C)cc3)cc2)[C@@H]1C(=O)Nc1ccc(NS(=O)(=O)c2ccc(C)cc2)cc1 | < 10 | 
COc1cccc(C(c2c(N)nc(SCC(N)=O)[nH]c2=O)c2c(N)nc(SCC(N)=O)[nH]c2=O)c1 | 14.3 | 
CCOc1ccc(C(=O)C2=C(O)C(=O)N(CCOCCO)[C@@H]2c2cccc(OC)c2)cc1 | < 10 | 
NC(=O)C1CCN(C[C@H](O)COc2ccc(OC[C@@H](O)CN3CCC(C(N)=O)CC3)cc2)CC1 | < 10 | 
COc1ccc(NS(=O)(=O)c2ccc(NC(=O)CCC(=O)Nc3ccc(S(=O)(=O)Nc4ccc(OC)nn4)cc3)cc2)nn1 | < 10 | 
O=C(CCC(=O)Nc1ccc(S(=O)(=O)Nc2ccccn2)cc1)Nc1ccc(S(=O)(=O)Nc2ccccn2)cc1 | < 10 | 
COc1ccc(CCNc2cc(N3CCN(CCO)CC3)ccc2[N+](=O)[O-])cc1OC | 30.7 | IC50 (A549): > 100 µM; IC50 [1]: 296 µM; IC50 (SK-BR-3): 84.6 µM; IC50 (MCF7): > 100 µM
Cc1cc(NS(=O)(=O)c2ccc(NC(=O)CCCCC(=O)Nc3ccc(S(=O)(=O)Nc4cc(C)on4)cc3)cc2)no1 | 20.7 | 
CC1=C(C(=O)OCCNC(=O)c2ccc(O)cc2)[C@@H](c2cccc([N+](=O)[O-])c2)C(C(=O)OCCNC(=O)c2ccccc2O)=C(C)N1 | < 10 | 
Cc1cc(C)c(NS(=O)(=O)c2ccc(NC(=O)CCCCC(=O)Nc3ccc(S(=O)(=O)Nc4c(C)cc(C)cc4C)cc3)cc2)c(C)c1 | 21.5 | 
O=C1NCCCC[C@H]1N[C@@H]1CC(=O)N(c2ccc(N3C(=O)C[C@@H](N[C@@H]4CCCCNC4=O)C3=O)cc2)C1=O | < 10 | 
Cc1ccnc(NS(=O)(=O)c2ccc(NC(=O)c3cccc(C(=O)Nc4ccc(S(=O)(=O)Nc5nccc(C)n5)cc4)c3)cc2)n1 | < 10 | 
CCOC(=O)C1=C(CSc2nc3c(cc2C#N)CN(C)CC3)OC(N)=C(C#N)C1c1ccncc1 (centres undefined) | < 10 | 
COc1ccccc1N(CC(=O)N/N=C/c1ccc(OCC(=O)Nc2ccccc2Cl)cc1)S(=O)(=O)c1ccc(C)cc1 | 13.6 | 
Cc1cc(NS(=O)(=O)c2ccc(NC(=O)CC(=O)Nc3ccc(S(=O)(=O)Nc4cc(C)on4)cc3)cc2)no1 | 65.6 to 66 | 
CC.COc1ccc(NC(=O)C2=C(C)Nc3nc(CCCO)nn3[C@H]2c2ccc(OC)c(OC)c2)cc1 | 36.6 | inhibition (Heat shock protein HSP90 [2]): inactive; Kd (Heat shock protein HSP90 [3]): > 100 µM; IC50 (A549): > 100 µM; IC50 [1]: 154 µM; IC50 (SK-BR-3): > 100 µM; inhibition (Heat shock protein HSP90 [4]): 45.7%; IC50 (MCF7): > 100 µM
CC/N=C1\S[C@H](CC(=O)Nc2cccc(NC(=O)C[C@@H]3S/C(=N/CC)N(CC)C3=O)c2)C(=O)C1CC (some centres undefined) | < 10 | 
